Measured values from ChEMBL document CHEMBL4831540, “Discovery of Aficamten (CK-274), a Next-Generation Cardiac Myosin Inhibitor for the Treatment of Hypertrophic Cardiomyopathy” (J Med Chem, 2021).

Legend:
[1] = Oral bioavailability in cynomolgus monkey at 1 mg/kg; format: ADME, organism-based, Macaca fascicularis; details: in vivo
Outline: (§1)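 Single iv or oral doses in male animals, 3 per group except dog iv (2 animals). Plasma concentration–time profiles gave Cmax, tmax, AUC0–t, clearance, steady-state volume of distribution, half-life and bioavailability.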

[2] = Volume of distribution at steady state in mouse at 0.5 mg/kg, iv; format: ADME, organism-based; details: in vivo, read-out: Vdss; outline: as §1
[3] = Half life in Sprague-Dawley rat at 1 mg/kg, iv; format: ADME, organism-based; details: in vivo
Outline: (§2)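 Rat PK with iv and po administration at 1 mg/kg. Clearance and half-life came from the iv arm, and bioavailability from the iv/po comparison.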

[4] = AUC (0 to t) in Sprague-Dawley rat at 2 mg/kg, po; format: ADME, organism-based; design: dose 2 mg/kg; details: in vivo
Outline: (§3)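 Multi-species PK study in male animals, n = 3 per group (dog IV arm n = 2). Iv and oral dosing with plasma concentration–time profiles yielding Cmax, tmax, AUC0–t, CL, Vss, t1/2 and F.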

[5] = Cmax in Sprague-Dawley rat at 3 mg/kg, po; format: ADME, organism-based; design: route oral, dose 3 mg/kg; details: in vivo
[6] = Cmax in mouse at 1 mg/kg, po; format: ADME, organism-based; design: route oral, dose 1 mg/kg; details: in vivo; outline: as §3
[7] = Half life in human; format: ADME
[8] = Half life in Sprague-Dawley rat at 3 mg/kg, po; format: ADME, organism-based; details: in vivo
[9] = Metabolic stability in rat liver microsomes assessed as intrinsic clearance measured upto 90mins by HPLC/MS/MS analysis; format: ADME, Microsome; details: read-out: CLH
[10] = Half life in mouse at 0.5 mg/kg, iv; format: ADME, organism-based; details: in vivo; outline: as §3
[11] = Half life in Sprague-Dawley rat at 8 mg/kg, po; format: ADME, organism-based; details: in vivo; outline: as §3
[12] = test system: Rattus norvegicus; assay: Anti-hypertrophic cardiomyopathy in po dosed Sprague-Dawley rat assessed as reduction in fractional shortening by measuring free concentration measured upto 24 hrs by echocardiography; format: functional; details: time hrs <=24
Outline: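 Sprague–Dawley rats received single oral doses of 0.5–4 mg/kg, with fractional shortening measured by echocardiography over 24 h. Blood was sampled at each echo time point. Plasma levels were converted to free concentrations using rat plasma protein binding, and free IC10 and IC50 were derived from the FS reduction–concentration relationship.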

[13] = biological target: Cytochrome P450 2D6 (Homo sapiens, UniProt P10635); assay: Inhibition of CYP2D6 in human liver microsomes assessed as bufuralol 1'-hydroxylation reaction incubated for 30 mins in presence of NADP by LC-MS/MS analysis; format: ADME
Chain of Cytochrome P450 2D6 (P10635 whole entry): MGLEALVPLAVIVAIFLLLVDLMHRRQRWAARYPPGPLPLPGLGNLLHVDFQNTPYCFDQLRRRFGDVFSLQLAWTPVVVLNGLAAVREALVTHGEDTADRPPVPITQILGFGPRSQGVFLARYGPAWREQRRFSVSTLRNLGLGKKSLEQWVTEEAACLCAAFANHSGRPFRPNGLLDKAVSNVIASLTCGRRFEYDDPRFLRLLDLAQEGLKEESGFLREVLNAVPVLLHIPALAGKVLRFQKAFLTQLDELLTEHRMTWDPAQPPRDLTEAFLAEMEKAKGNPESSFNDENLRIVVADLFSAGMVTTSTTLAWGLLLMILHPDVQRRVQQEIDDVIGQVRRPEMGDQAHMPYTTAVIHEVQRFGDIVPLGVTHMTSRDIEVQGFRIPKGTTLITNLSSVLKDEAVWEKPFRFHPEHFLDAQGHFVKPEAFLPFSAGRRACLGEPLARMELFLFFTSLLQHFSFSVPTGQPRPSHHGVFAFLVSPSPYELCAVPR

[14] = Tmax in mouse at 1 mg/kg, po; format: ADME, organism-based; details: in vivo; outline: as §1
[15] = test system: Rattus norvegicus; assay: Anti-hypertrophic cardiomyopathy in Sprague-Dawley rat assessed as reduction in fractional shortening at 4 mg/kg, po measured upto 24 hrs by echocardiography relative to control; format: functional; design: scale not given: the % may be the effect or the level left; details: time hrs <=24
Outline: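 Normal Sprague–Dawley rats were given single oral doses of 0.5–4 mg/kg. Left ventricular dimensions and fractional shortening were measured by echocardiography at selected time points over 24 h, relative to vehicle treatment.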

[16] = Bioavailability in Sprague-Dawley rat at 1 mg/kg, po or 1 mg/kg, iv; format: ADME, organism-based; details: in vivo; outline: as §2
[17] = Metabolic stability in human liver microsomes assessed as intrinsic clearance measured upto 90mins by HPLC/MS/MS analysis; format: ADME, Microsome; details: read-out: CLH
[18] = Tmax in cynomolgus monkey at 1 mg/kg, po; format: ADME, organism-based, Macaca fascicularis; details: in vivo; outline: as §1
[19] = Volume of distribution at steady state in Beagle dog at 1 mg/kg, iv; format: ADME, organism-based, Canis lupus familiaris; details: in vivo; outline: as §1
[20] = biological target: T1, Cytochrome P450 2C8 (Homo sapiens, UniProt P10632); assay: Inhibition of CYP2C8 in human liver microsomes assessed as paclitaxel 6a-hydroxylation reaction incubated for 30 mins in presence of NADP by LC-MS/MS analysis; format: ADME
T1 sequence (P10632 whole entry): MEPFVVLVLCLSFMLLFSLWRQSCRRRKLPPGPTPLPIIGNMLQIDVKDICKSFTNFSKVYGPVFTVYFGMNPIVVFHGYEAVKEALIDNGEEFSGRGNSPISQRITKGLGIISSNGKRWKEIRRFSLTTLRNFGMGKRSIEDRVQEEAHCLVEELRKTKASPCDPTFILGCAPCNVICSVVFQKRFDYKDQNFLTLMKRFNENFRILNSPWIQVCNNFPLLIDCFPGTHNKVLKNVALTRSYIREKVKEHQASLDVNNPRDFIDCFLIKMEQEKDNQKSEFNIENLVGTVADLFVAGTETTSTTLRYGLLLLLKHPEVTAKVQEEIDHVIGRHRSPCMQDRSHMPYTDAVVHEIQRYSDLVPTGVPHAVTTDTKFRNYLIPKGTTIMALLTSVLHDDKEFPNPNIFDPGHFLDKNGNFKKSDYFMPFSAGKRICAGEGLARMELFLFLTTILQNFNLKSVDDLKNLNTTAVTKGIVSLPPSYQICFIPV

[21] = Inhibition of full-length myosin ATPase activity in bovine cardiac myofibrils; format: subcellular, Bos taurus, Heart
Outline: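 Bovine cardiac myofibril ATPase assay run at a calcium level giving 75% of maximal activity.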

[22] = Clearance in Sprague-Dawley rat at 1 mg/kg; format: ADME, organism-based; details: in vivo; outline: as §2
[23] = Clearance in cynomolgus monkey at 1 mg/kg, iv; format: ADME, organism-based, Macaca fascicularis; details: in vivo; outline: as §3
[24] = biological target: Cytochrome P450 2C9 (Homo sapiens, UniProt P11712); assay: Inhibition of CYP2C9 in human liver microsomes assessed as diclofenac 4'-hydroxylation reaction incubated for 30 mins in presence of NADP by LC-MS/MS analysis; format: ADME
Chain of Cytochrome P450 2C9 (P11712 whole entry): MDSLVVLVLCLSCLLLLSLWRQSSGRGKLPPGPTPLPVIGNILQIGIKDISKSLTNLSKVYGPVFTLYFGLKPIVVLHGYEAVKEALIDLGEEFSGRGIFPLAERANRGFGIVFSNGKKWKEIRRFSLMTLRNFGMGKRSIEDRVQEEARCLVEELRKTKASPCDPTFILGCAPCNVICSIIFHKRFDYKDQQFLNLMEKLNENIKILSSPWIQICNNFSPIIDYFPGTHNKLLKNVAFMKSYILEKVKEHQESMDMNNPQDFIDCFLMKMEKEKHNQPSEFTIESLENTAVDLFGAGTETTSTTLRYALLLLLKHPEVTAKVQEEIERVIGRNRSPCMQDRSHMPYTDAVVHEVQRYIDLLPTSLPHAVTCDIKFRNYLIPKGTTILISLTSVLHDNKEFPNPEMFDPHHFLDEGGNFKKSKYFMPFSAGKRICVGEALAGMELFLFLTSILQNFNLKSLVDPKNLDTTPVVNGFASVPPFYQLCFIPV

[25] = Oral bioavailability in Sprague-Dawley rat at 3 mg/kg; format: ADME, organism-based; details: in vivo; outline: as §1
[26] = Plasma protein binding in rat assessed as unbound fraction; format: ADME, cell-free
[27] = biological target: T2, Cytochrome P450 2B6 (Homo sapiens, UniProt P20813); assay: Inhibition of CYP2B6 in human liver microsomes assessed as bupropion hydroxylation reaction incubated for 30 mins in presence of NADP by LC-MS/MS analysis; format: ADME
T2 sequence (P20813 whole entry): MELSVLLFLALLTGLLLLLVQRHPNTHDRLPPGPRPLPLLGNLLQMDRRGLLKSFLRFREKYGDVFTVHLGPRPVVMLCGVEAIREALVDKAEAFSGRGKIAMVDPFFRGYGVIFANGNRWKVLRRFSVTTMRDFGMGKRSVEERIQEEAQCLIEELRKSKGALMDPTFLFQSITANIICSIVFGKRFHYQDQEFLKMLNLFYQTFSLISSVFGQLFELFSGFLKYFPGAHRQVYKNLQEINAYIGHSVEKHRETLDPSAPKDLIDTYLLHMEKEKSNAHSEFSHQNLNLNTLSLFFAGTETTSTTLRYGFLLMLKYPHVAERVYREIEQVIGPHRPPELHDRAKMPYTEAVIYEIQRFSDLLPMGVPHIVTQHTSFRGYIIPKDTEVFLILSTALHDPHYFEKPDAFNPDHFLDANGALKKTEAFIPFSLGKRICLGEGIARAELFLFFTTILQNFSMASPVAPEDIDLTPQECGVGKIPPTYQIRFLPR

[28] = Oral bioavailability in Beagle dog at 1 mg/kg; format: ADME, organism-based, Canis lupus familiaris; details: in vivo; outline: as §3
[29] = Clearance in Sprague-Dawley rat at 1 mg/kg, iv; format: ADME, organism-based; details: in vivo; outline: as §2
[30] = biological target: Cytochrome P450 3A4 (Homo sapiens, UniProt P08684); assay: Inhibition of CYP3A4 in human liver microsomes incubated for 30 mins in presence of NADP by LC-MS/MS analysis
Chain of Cytochrome P450 3A4 (P08684 whole entry, looked up): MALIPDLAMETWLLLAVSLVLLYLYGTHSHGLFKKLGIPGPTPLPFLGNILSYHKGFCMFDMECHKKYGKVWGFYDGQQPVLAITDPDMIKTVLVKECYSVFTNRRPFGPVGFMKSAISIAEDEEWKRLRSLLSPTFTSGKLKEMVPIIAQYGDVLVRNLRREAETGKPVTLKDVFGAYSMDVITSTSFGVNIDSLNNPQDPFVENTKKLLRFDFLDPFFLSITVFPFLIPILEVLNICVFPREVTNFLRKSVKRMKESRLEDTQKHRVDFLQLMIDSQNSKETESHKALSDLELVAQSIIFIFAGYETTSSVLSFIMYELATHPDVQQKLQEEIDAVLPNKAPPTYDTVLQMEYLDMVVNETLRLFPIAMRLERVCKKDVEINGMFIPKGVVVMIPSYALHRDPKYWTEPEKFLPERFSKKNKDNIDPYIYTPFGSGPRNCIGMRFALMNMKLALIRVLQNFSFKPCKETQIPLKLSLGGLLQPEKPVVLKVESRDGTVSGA

[31] = Tmax in Sprague-Dawley rat at 3 mg/kg, po; format: ADME, organism-based; details: in vivo; outline: as §1

bioavailability [1]: 41%
Vd [2]: 3.14 L/kg
half-life [3]: 3 h
AUC(0-t) [4]: 9450 ng·h/mL
Cmax [5]: 3170 ng/mL
Cmax [6]: 268 ng/mL
half-life [7]: 67.2 h
half-life [8]: 3.5 h
CLint scaled [9]: < 21 mL/min/kg
half-life [10]: 4.5 h
half-life [11]: 3.3 h
IC50 [13]: > 100 µM
Tmax [14]: 0.25 h
bioavailability [16]: 55%
CLint scaled [17]: < 11 mL/min/kg
Tmax [18]: 1.17 h
Vd [19]: 10.5 L/kg
IC50 [20]: > 100 µM
IC50 [21]: 1.4 µM
clearance [22]: 2.1 mL/min/kg
clearance [23]: 11.2 mL/min/kg
IC50 [24]: > 100 µM
bioavailability [25]: 58%
fraction unbound [26]: 0.018
IC50 [27]: > 100 µM
bioavailability [28]: 45%
clearance [29]: 2.1 mL/min/kg
IC50 [30]: > 100 µM
Tmax [31]: 0.42 h
Compound: CCc1nc(-c2ccc3c(c2)CC[C@H]3NC(=O)c2cnn(C)c2)no1 [AFICAMTEN]
IC10 [12]: 0.0144 µM
Activity [15]: 70%
